{"data": "Measured values of several laboratories", "gag-pol reverse transcriptase": "Gag-Pol polyprotein, reverse transcriptase (gag-pol, Human immunodeficiency virus type 1 group M subtype B, UniProt P04585)", "gag-pol protease": "Gag-Pol polyprotein, protease (gag-pol, Human immunodeficiency virus type 1 group M subtype B, UniProt P04585)", "note": "Lines come from different studies, so protocols differ."}
{"SMILES": "CC1(C)CC(=O)c2cc3c(C#N)cn(Cc4ccccc4)c3nc2C1", "target": "gag-pol reverse transcriptase", "test": "enzyme activity, inhibitor, FRET", "quantity": "IC50", "value": "> 10000 nM"}
{"SMILES": "CC(C)CN(C[C@@H](O)[C@H](Cc1ccccc1)NC(=O)O[C@H]1CCO[C@H]2OCC[C@H]21)S(=O)(=O)c1ccc(B(O)O)cc1", "target": "gag-pol protease", "test": "enzyme activity, inhibitor", "quantity": "Ki", "value": "0.0021 nM"}
{"SMILES": "C=CCCOc1ccc(C[C@H](NC(=O)c2cccc(O)c2CCC=C)[C@H](O)CN(CC(C)C)S(=O)(=O)c2ccc(OC)cc2)cc1", "target": "gag-pol protease", "test": "enzyme activity, inhibitor", "quantity": "Ki", "value": "7 nM"}
{"SMILES": "CC(C)C[C@H]1C(OC(C)(C)C)=CC(=O)N1[C@H]1CCN(C2=CC(=O)NC2Cc2ccccc2)C1 (stereo partly shown)", "target": "gag-pol protease", "test": "enzyme activity, inhibitor, fluorescence", "quantity": "IC50", "value": "516000 nM"}
{"SMILES": "Oc1cc2c(cc1O)C(c1ccccc1)CNCC2 (racemic)", "target": "Gag-Pol polyprotein, integrase (gag-pol, Human immunodeficiency virus type 1 group M subtype B, UniProt P04585)", "test": "enzyme activity, inhibitor", "quantity": "IC50", "value": "> 25000 nM"}
{"SMILES": "CC(C)(C)n1cc(C#N)c2cc(C=O)cnc21", "target": "gag-pol reverse transcriptase", "test": "enzyme activity, inhibitor, FRET", "quantity": "IC50", "value": "> 10000 nM"}
{"SMILES": "C=CCCCCOc1ccc(C[C@H](NC(=O)c2cccc(O)c2CCC=C)[C@H](O)CN(CC(C)C)S(=O)(=O)c2ccc(OC)cc2)cc1", "target": "gag-pol protease", "test": "enzyme activity, inhibitor", "quantity": "Ki", "value": "30 nM"}
{"SMILES": "N#Cc1cn(Cc2ccccc2)c2ncc(Br)cc12", "target": "gag-pol reverse transcriptase", "test": "enzyme activity, inhibitor, FRET", "quantity": "IC50", "value": "> 100000 nM"}
{"SMILES": "CC(C)[C@H](NC(=O)[C@H](CCCNC(=N)N)NC(=O)[C@H](CO)NC(=O)[C@@H](N)Cc1c[nH]c2ccccc12)C(=O)NCC(=O)N[C@@H](Cc1ccc(O)cc1)C(=O)N[C@@H](Cc1c[nH]c2ccccc12)C(N)=O", "target": "gag-pol protease", "test": "binding, SPR", "quantity": "Kd", "value": "44600 nM"}
{"SMILES": "Cc1cn([C@H]2C[C@H](N=[N+]=[N-])[C@@H](CO[P@](=O)(O)O[P@](=O)(O)OP(=O)(O)O)O2)c(=O)[nH]c1=O", "target": "gag-pol reverse transcriptase", "test": "enzyme activity, inhibitor", "quantity": "IC50", "value": "185 nM"}
{"SMILES": "COc1ccc(S(=O)(=O)N(CC(C)C)C[C@@H](O)[C@H](Cc2ccccc2)NC(=O)OC2CO[C@H]3OCC(F)(F)[C@@H]23)cc1 (stereo partly shown)", "target": "gag-pol protease", "test": "enzyme activity, inhibitor", "quantity": "Ki", "value": "0.022 nM"}
{"SMILES": "COc1ccc2c(c1)OCCCCCCCCCN(C[C@@H](O)[C@H](Cc1ccccc1)NC(=O)O[C@H]1CO[C@H]3OCC[C@H]31)S2(=O)=O", "target": "gag-pol protease", "test": "enzyme activity, inhibitor", "quantity": "Ki", "value": "< 0.7 nM"}
{"SMILES": "C=CCCc1c(O)cccc1C(=O)N[C@@H](Cc1ccc(OCC=C)cc1)[C@H](O)CN(CC(C)C)S(=O)(=O)c1ccc(OC)cc1", "target": "gag-pol protease", "test": "enzyme activity, inhibitor", "quantity": "Ki", "value": "5 nM"}
